The test system of assay [1] is MT4. Briefly: Effective concentration to achieve 50% protection of MT-4 cells against the cytopathic effect of HIV-2. It is filed as functional, cell-based.
Assay [2] has as its system MT4. The assay is described as follows: Selectivity index for CC50 (cytotoxic concentration based on reduction of viability of mock-infected MT-4 cells) to that of EC50 against HIV-2. It is filed as functional. The method, boiled down:
(§1)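 MT-4 cells at 3 × 10^5 cells/mL were infected with HIV-1 IIIB or HIV-2 ROD at 100 CCID50/mL, or mock-infected, alongside serial compound dilutions. Viability was read by MTT after 5 days at 37 °C. CC50 comes from mock-infected cells and EC50 from protection against cytopathicity. Index = CC50/EC50.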

Assay [3] relates to MT4. The assay is described as follows: Effective concentration to achieve 50% protection of MT-4 cells against the cytopathic effect of HIV-1. It is filed as functional, cell-based. Background: Damage to the host cells serves as the signal in cytopathic effect assays.
Assay [4] can be described thus: In vitro anticoagulant activity determined by clotting test of activated partial thromboplastin time (APTT) on a pool of human plasma. It is filed as functional. The gist of the method: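 Activated partial thromboplastin time clotting test on pooled human plasma, run on an automatic coagulometer. Activities were calculated according to the European Pharmacopoeia.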

In assay [5] the test system is HuT78. Briefly: Giant-cell formation between persistently HIV-1 infected HUT-78 cells and uninfected MOLT-4 cells. It is filed as functional, cell-based. The gist of the method: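 MOLT-4 cells were co-cultured with an equal number of HUT-78 cells persistently infected with HIV-1 IIIB or HIV-2 ROD, with varying compound concentrations. Syncytia were counted by flow cytofluorography after 24 h. EC50 is the concentration giving 50% protection against giant-cell formation.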

For assay [6], the system named is MT4. The assay is described as follows: Selectivity index for CC50 (cytotoxic concentration based on the reduction of the viability of mock-infected MT-4 cells) to that of EC50 against HIV-1. It is filed as functional. The gist of the method:
as §1

Setting [7] is: Homo sapiens, MT4, read-out: EC50.
[8] abbreviates: Homo sapiens, HuT78, read-out: EC50.

Usually EC50 stands for the midpoint of the concentration-response curve. As to `CCCCOC(=O)/C=C(\COC(=O)CCC)OC1OC(COS(=O)(=O)[O-])C(OC2OC(C(=O)OCCCC)C(OC3OC(COS(=O)(=O)[O-])C(OC4OC(C(=O)OCCCC)C(OC5OC(COS(=O)(=O)[O-])C(O)C(OC(=O)CCC)C5NC(C)=O)C(OC(=O)CCC)C4OS(=O)(=O)[O-])C(OC(=O)CCC)C3NC(C)=O)C(OC(=O)CCC)C2OS(=O)(=O)[O-])C(OC(=O)CCC)C1NC(C)=O.[Na+].[Na+].[Na+].[Na+].[Na+]` (stereo unspecified), the EC50 was found to be 2.6 µg/mL in assay [1] (setting [7]), 2.3 µg/mL in assay [3] (setting [7]), 15 µg/mL in assay [5] (setting [8]) and 15 µg/mL in assay [5] (hut78). Also, the Selectivity index was above 192 in assay [2] and above 217 in assay [6]. This molecule displayed an APTT in assay [4] of 1.3 IU mg-1.

Regarding `O=C([O-])/C=C(\COC(=O)c1ccccc1)OC1OC(COS(=O)(=O)[O-])C(OC2OC(C(=O)[O-])C(OC3OC(COS(=O)(=O)[O-])C(OC4OC(C(=O)[O-])C(OC5OC(COS(=O)(=O)[O-])C(O)C(OC(=O)c6ccccc6)C5NS(=O)(=O)[O-])C(OC(=O)c5ccccc5)C4OS(=O)(=O)[O-])C(OC(=O)c4ccccc4)C3NS(=O)(=O)[O-])C(OC(=O)c3ccccc3)C2OS(=O)(=O)[O-])C(OC(=O)c2ccccc2)C1NS(=O)(=O)[O-].[Na+].[Na+].[Na+].[Na+].[Na+].[Na+].[Na+].[Na+].[Na+].[Na+].[Na+]` (stereo unspecified), the figures for the concentration giving a half-maximal response (EC50) in assay [1] (setting [7]), in assay [3] (setting [7]) and in assay [5] (setting [8]) were 0.2 µg/mL, 0.1 µg/mL and 3 µg/mL, respectively. Besides, the Selectivity index is recorded as above 2500 in assay [2] and above 5000 in assay [6]. This molecule also displayed an APTT in assay [4] of 8 IU mg-1.

With `O=C([O-])/C=C(\COC(=O)CCC(=O)[O-])OC1OC(COS(=O)(=O)[O-])C(OC2OC(C(=O)[O-])C(OC3OC(COS(=O)(=O)[O-])C(OC4OC(C(=O)[O-])C(OC5OC(COS(=O)(=O)[O-])C(O)C(OC(=O)CCC(=O)[O-])C5NS(=O)(=O)[O-])C(OC(=O)CCC(=O)[O-])C4OS(=O)(=O)[O-])C(OC(=O)CCC(=O)[O-])C3NS(=O)(=O)[O-])C(OC(=O)CCC(=O)[O-])C2OS(=O)(=O)[O-])C(OC(=O)CCC(=O)[O-])C1NS(=O)(=O)[O-].[Na+].[Na+].[Na+].[Na+].[Na+].[Na+].[Na+].[Na+].[Na+].[Na+].[Na+].[Na+].[Na+].[Na+].[Na+].[Na+].[Na+]` (stereo unspecified), the results for the concentration for a half-maximal effect (EC50) in assay [1] (setting [7]), in assay [3] (setting [7]) and in assay [5] (setting [8]) were 5 µg/mL, 0.2 µg/mL and above 100 µg/mL, respectively. Besides, the Selectivity index in assay [2] is recorded as above 100; in assay [6] it was above 2500. In assay [4], this molecule registered an APTT of 3.1 IU mg-1.

On to `CCCC(=O)OCC1OC(OC2C(C(=O)[O-])OC(OC3C(NC(C)=O)C(OC4C(C(=O)[O-])OC(C)C(OC(=O)CCC)C4O)OC(COC(=O)CCC)C3OS(=O)(=O)[O-])C(OC(=O)CCC)C2OC(=O)CCC)C(NC(C)=O)C(OC)C1OS(=O)(=O)[O-].[Na+].[Na+].[Na+].[Na+]` (stereo unspecified), for which the EC50 is 18 µg/mL in assay [1] (setting [7]), 54.2 µg/mL in assay [3] (setting [7]) and above 100 µg/mL in assay [5] (setting [8]). Also, the Selectivity index was found to be 25 in assay [2] and 8 in assay [6]. This molecule also showed an APTT in assay [4] of 3.7 IU mg-1.

Take `CCCCCC(=O)O[C@@H]1[C@@H](OC(C)=O)[C@H](O[C@H]2[C@H](OS(=O)(=O)[O-])[C@@H](NS(=O)(=O)[O-])[C@@H](O[C@H]3[C@H](OC(=O)CCCCC)[C@@H](OS(=O)(=O)[O-])[C@H](O[C@H]4[C@H](OC(=O)CCCCC)[C@@H](CO)O[C@@H]4COS(=O)(=O)[O-])O[C@H]3C(=O)[O-])O[C@@H]2COS(=O)(=O)[O-])O[C@H](C(=O)[O-])[C@H]1O[C@H]1O[C@H](COS(=O)(=O)[O-])[C@@H](O[C@@H]2O[C@@H](C(=O)[O-])[C@@H](O)[C@H](OC(=O)CCCCC)[C@H]2OC(C)=O)[C@H](OC(=O)CCCCC)[C@H]1NC(C)=O.[Na+].[Na+].[Na+].[Na+].[Na+].[Na+].[Na+].[Na+].[Na+]`: the results for the EC50 in assay [1] (setting [7]), in assay [3] (setting [7]) and in assay [5] (setting [8]) were 5.4 µg/mL, above 100 µg/mL and 8.9 µg/mL, respectively. For the same molecule, the values for the Selectivity index in assay [2] and in assay [6] were 9 and below 1, respectively. This molecule also registered an APTT in assay [4] of 4 IU mg-1.

Turning to `CCCC(=O)O[C@@H]1[C@@H](OC(C)=O)[C@H](O[C@H]2[C@@H](OS(=O)(=O)[O-])[C@@H](NS(=O)(=O)[O-])[C@@H](O[C@@H]3C(C(=O)[O-])O[C@@H](O[C@H]4[C@H](OC(=O)CCC)[C@@H](CO)O[C@@H]4COS(=O)(=O)[O-])[C@H](OS(=O)(=O)[O-])[C@H]3OC(=O)CCC)O[C@@H]2COS(=O)(=O)[O-])O[C@H](C(=O)[O-])[C@H]1O[C@H]1O[C@H](COS(=O)(=O)[O-])[C@@H](O[C@@H]2O[C@@H](C(=O)[O-])[C@@H](O)[C@H](OC(=O)CCC)[C@H]2OC(C)=O)[C@H](OC(=O)CCC)[C@H]1NC(C)=O.[Na+].[Na+].[Na+].[Na+].[Na+].[Na+].[Na+].[Na+].[Na+]` (stereo partly specified), the EC50 is 0.24 µg/mL in assay [1] (setting [7]), 0.53 µg/mL in assay [3] (setting [7]) and 15.4 µg/mL in assay [5] (setting [8]). In addition, the Selectivity index in assay [2] was determined as 15.4; in assay [6], 89. The molecule further came in with an APTT in assay [4] of 11 IU mg-1.

With `CC(=O)N[C@H]1[C@@H](O[C@H]2[C@H](OC(C)=O)[C@@H](OC(C)=O)[C@H](O[C@H]3[C@@H](OS(=O)(=O)[O-])[C@@H](NS(=O)(=O)[O-])[C@@H](O[C@@H]4C(C(=O)[O-])O[C@@H](O[C@H]5[C@H](OC(C)=O)[C@@H](CO)O[C@@H]5COS(=O)(=O)[O-])[C@H](OS(=O)(=O)[O-])[C@H]4OC(C)=O)O[C@@H]3COS(=O)(=O)[O-])O[C@@H]2C(=O)[O-])O[C@H](COS(=O)(=O)[O-])[C@@H](O[C@@H]2O[C@@H](C(=O)[O-])[C@@H](O)[C@H](OC(C)=O)[C@H]2OC(C)=O)[C@@H]1OC(C)=O.[Na+].[Na+].[Na+].[Na+].[Na+].[Na+].[Na+].[Na+].[Na+]` (stereo partly specified), the EC50 in assay [1] (setting [7]) was found to be 0.46 µg/mL; in assay [3] (setting [7]), 6.5 µg/mL; in assay [5] (setting [8]), 6.4 µg/mL. Moreover, the Selectivity index in assay [2] is recorded as 1087; in assay [6] it was 76. Besides, in assay [4], the APTT was determined as 26 IU mg-1.

Turning to `CCCCCC(=O)OC/C(=C\C(=O)[O-])OC1OC(COS(=O)(=O)[O-])C(OC2OC(C(=O)[O-])C(OC3OC(COS(=O)(=O)[O-])C(OC4OC(C(=O)[O-])C(OC5OC(CS(=O)(=O)[O-])C(O)C(OC(=O)CCCCC)C5NS(=O)(=O)[O-])C(OC(=O)CCCCC)C4OS(=O)(=O)[O-])C(OC(=O)CCCCC)C3NS(=O)(=O)[O-])C(OC(=O)CCCCC)C2OS(=O)(=O)[O-])C(OC(=O)CCCCC)C1NS(=O)(=O)[O-].[Na+].[Na+].[Na+].[Na+].[Na+].[Na+].[Na+].[Na+].[Na+].[Na+].[Na+]` (stereo in doubt; 2e), the EC50 amounted to 1.71 µg/mL in assay [1] (mt4), 0.31 µg/mL in assay [3] (mt4) and 2.9 µg/mL in assay [5] (hut78). In addition, the Selectivity index in assay [2] is above 294; in assay [6], above 1613. In assay [4], the APTT was found to be 7 IU mg-1.

As for `CCCC(=O)OC/C(=C\C(=O)[O-])O[C@H]1O[C@H](COS(=O)(=O)[O-])[C@@H](O[C@@H]2O[C@@H](C(=O)[O-])[C@@H](O[C@H]3O[C@H](COS(=O)(=O)[O-])[C@@H](O[C@@H]4O[C@@H](C(=O)[O-])[C@@H](O[C@H]5O[C@H](CS(=O)(=O)[O-])[C@@H](O)[C@H](OC(=O)CCC)[C@H]5NS(=O)(=O)[O-])[C@H](OC(=O)CCC)[C@H]4OS(=O)(=O)[O-])[C@H](OC(=O)CCC)[C@H]3NS(=O)(=O)[O-])[C@H](OC(=O)CCC)[C@H]2OS(=O)(=O)[O-])[C@H](OC(=O)CCC)[C@H]1NS(=O)(=O)[O-].[Na+].[Na+].[Na+].[Na+].[Na+].[Na+].[Na+].[Na+].[Na+].[Na+].[Na+]` (stereo in doubt; 3d), the 50% effective concentration (EC50) in assay [1] (mt4) was 0.36 µg/mL; in assay [3] (mt4), 0.21 µg/mL; in assay [5] (hut78), 10.3 µg/mL. Also, the Selectivity index in assay [2] was 914; in assay [6] it was 1480. For the same molecule, the APTT in assay [4] turned out to be 9 IU mg-1.

For `CCCC(=O)OC/C(=C\C(=O)[O-])O[C@H]1O[C@H](COS(=O)(=O)[O-])[C@@H](O[C@@H]2O[C@@H](C(=O)[O-])[C@@H](O[C@H]3O[C@H](COS(=O)(=O)[O-])[C@@H](O[C@@H]4O[C@@H](C(=O)[O-])[C@@H](O[C@H]5O[C@H](CS(=O)(=O)[O-])[C@@H](O)[C@H](OC(=O)CCC)[C@H]5NS(=O)(=O)[O-])[C@H](OC(=O)CCC)[C@H]4OS(=O)(=O)[O-])[C@H](OC(=O)CCC)[C@H]3NS(=O)(=O)[O-])[C@H](OC(=O)CCC)[C@H]2OS(=O)(=O)[O-])[C@H](OC(=O)CCC)[C@H]1NS(=O)(=O)[O-].[Na+].[Na+].[Na+].[Na+].[Na+].[Na+].[Na+].[Na+].[Na+].[Na+].[Na+]` (stereo in doubt; 3e), the EC50 in assay [1] (mt4) is 0.28 µg/mL; in assay [3] (mt4), 0.26 µg/mL; in assay [5] (hut78) it was 1.5 µg/mL. The Selectivity index in assay [2] came to 1261; in assay [6], 1357. The molecule further showed an APTT in assay [4] of 11 IU mg-1.

The record behind these values is ChEMBL document CHEMBL1126896, “Preparation and anti-HIV activity of O-acylated heparin and dermatan sulfate derivatives with low anticoagulant effect” (J Med Chem, 1993).
